The text below walks through data of ChEMBL document CHEMBL4130346, “New quinoline-arylamidine hybrids: Synthesis, DNA/RNA binding and antitumor activity” (Eur J Med Chem, 2017).

The nature of data set [1]: Solubility of the compound in DMSO. Format: physicochemical.
Data set [2] has as its system Raji. The experiment in a line: Growth inhibition of human Raji cells after 72 hrs by MTT assay. Type of data set: functional. A digest of the protocol: (§1)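 Leukemia cells (1x10^5 cells/cm3) were exposed to compound for 72 h, then MTT (5 mg/cm3) was added for 4 h. Formazan was dissolved with 10% SDS in 0.01 mol dm-3 HCl and absorbance read at 595 nm. Percent growth was taken versus untreated control minus background. GI50 came from a variable-slope fit, as mean ± SD of three independent experiments in triplicate.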

Data set [3] relates to K562. In words: Cell cycle arrest in human K562 cells assessed as decrease in cell levels at S phase at 10^-5 mol/dm'3 after 24 hrs by propidium iodide staining-based flow cytometric method. Type of data set: functional.
Data set [4] can be described thus: Binding affinity to polyA-polyU (unknown origin) by UV-vis spectrophotometric method. A digest of the protocol:
(§2)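 UV-Vis titration at room temperature in Na cacodylate buffer (I = 0.05 mol dm-3, pH 7.0). Portions of ct-DNA or polyA-polyU were added to a fixed compound concentration until saturation, with dilution correction. Polynucleotide was measured as phosphate. Ks and n were obtained by Scatchard analysis, together with the hypochromic change at the absorption maximum.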

Data set [5] is described as follows: Chemical stability in aqueous solution after several weeks. Format: physicochemical. Conditions: buffer. An outline of the steps:
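Aqueous compound solutions were monitored for several weeks by UV-Vis absorbance at 220-900 nm. Linearity with concentration was checked up to 3.5 × 10^-5 mol dm-3, and spectra were recorded at 25–90 °C with reproducibility checked on cooling to 25 °C.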

Data set [6] can be described thus: Binding affinity to polyA-polyU (unknown origin) assessed as hypochromic effect by UV-vis spectrophotometric method. A digest of the protocol:
as §2

Data set [7] has as its system K562. The experiment in a line: Growth inhibition of human K562 cells after 72 hrs by MTT assay. Format: functional. Conditions: K562, 72 h. A digest of the protocol: as §1
Data set [8] relates to K562. The experiment in a line: Cell cycle arrest in human K562 cells assessed as accumulation at G0-G1 phase at 10^-5 mol/dm'3 after 24 hrs by propidium iodide staining-based flow cytometric method. Format: functional.
For data set [9], the system named is Caco-2. The experiment in a line: Growth inhibition of human Caco2 cells after 72 hrs by MTT assay. Format: functional. Conditions: Caco-2, 72 h. An outline of the steps: (§3)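 Adherent cells (2x10^4 cells/cm3) attached overnight, then were exposed to compound for 72 h. Medium was replaced with 5 mg/cm3 MTT, formazan was dissolved in DMSO and absorbance read at 595 nm. Percent growth was taken relative to untreated control minus background. GI50 came from a variable-slope log-inhibitor fit, as mean ± SD of three independent experiments in triplicate.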

Data set [10] concerns HeLa. In words: Growth inhibition of human HeLa cells after 72 hrs by MTT assay. Format: functional. An outline of the steps: as §3
The nature of data set [11]: Growth inhibition of MDCK1 cells after 72 hrs by MTT assay. The arrangement: species or system Canis lupus familiaris. Conditions: dog. A digest of the protocol:
as §3

The subject of data set [12] is Calf thymus DNA. In words: Binding affinity to calf thymus DNA assessed as hypochromic effect by UV-vis spectrophotometric method. Type of data set: nucleic-acid assay. Conditions: Bos taurus. A digest of the protocol: as §2
The test system of data set [13] is K562. The experiment in a line: Cell cycle arrest in human K562 cells assessed as decrease in cell levels at G2-M phase at 10^-5 mol/dm'3 after 24 hrs by propidium iodide staining-based flow cytometric method. Type of data set: functional.
The nature of data set [14]: Binding affinity to polyA-polyU (unknown origin) assessed as change in melting temperature at 0.3 compound to ds-polynucleotide ratio by spectrophotometric method. A digest of the protocol:
(§4)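 Thermal melting of ct-DNA (sonicated, filtered) or polyA-polyU in Na cacodylate buffer, I = 0.05 mol dm-3, pH 7.0, at given r = [compound]/[polynucleotide]; polynucleotide as phosphate concentration. Tm from maximum of first derivative, checked by tangent method. ΔTm = Tm(complex) − Tm(free nucleic acid), average of at least two measurements, error ±0.5 °C.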

In data set [15] the test system is Calf thymus DNA. The experiment in a line: Binding affinity to calf thymus DNA assessed as change in melting temperature at 0.1 compound to ds-polynucleotide ratio by spectrophotometric method. Format: nucleic-acid assay. Conditions: Bos taurus. A digest of the protocol:
as §4

The nature of data set [16]: Binding affinity to polyA-polyU (unknown origin) assessed as change in melting temperature at 0.5 compound to ds-polynucleotide ratio by spectrophotometric method. A digest of the protocol: as §4
The test system of data set [17] is Calf thymus DNA. In words: Binding affinity to calf thymus DNA assessed as change in melting temperature at 0.5 compound to ds-polynucleotide ratio by spectrophotometric method. Format: nucleic-acid assay. Conditions: Bos taurus. A digest of the protocol:
as §4

Data set [18] can be described thus: Binding affinity to polyA-polyU (unknown origin) assessed as change in melting temperature at 0.1 compound to ds-polynucleotide ratio by spectrophotometric method. A digest of the protocol: as §4
For data set [19], the system named is Calf thymus DNA. In words: Binding affinity to calf thymus DNA assessed as change in melting temperature at 0.3 compound to ds-polynucleotide ratio by spectrophotometric method. Type of data set: nucleic-acid assay. Conditions: Bos taurus. An outline of the steps:
as §4

The nature of data set [20]: Solubility of the compound in water. Format: physicochemical.
Data set [21] relates to Calf thymus DNA. In words: Disruption of calf thymus DNA helix at 0.1, 0.3, 0.5, 0.7 compound to ds-polynucleotide ratio by CD-spectrophotometric method. Format: nucleic-acid assay. Conditions: Bos taurus. A digest of the protocol:
(§5)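 Induced CD spectra were recorded in 1 cm quartz cuvettes in Na cacodylate buffer (I = 0.05 mol dm-3, pH 7.0) with ct-DNA or polyA-polyU. Compound was added at r = [compound]/[polynucleotide] = 0.1, 0.3, 0.5 and 0.7. The CD signal was followed as a function of r.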

A short description of data set [22]: Binding affinity to polyA-polyU (unknown origin) major groove at 0.1, 0.3, 0.5, 0.7 compound to ds-polynucleotide ratio by CD-spectrophotometric method. A digest of the protocol:
as §5

The test system of data set [23] is Calf thymus DNA. In words: Binding affinity to calf thymus DNA minor groove at 0.1, 0.3, 0.5, 0.7 compound to ds-polynucleotide ratio by CD-spectrophotometric method. Format: nucleic-acid assay. Conditions: Bos taurus. A digest of the protocol:
as §5

The test system of data set [24] is K562. The experiment in a line: Cell cycle arrest in human K562 cells assessed as accumulation at sub-G0 phase at 10^-5 mol/dm'3 after 24 hrs by propidium iodide staining-based flow cytometric method. Type of data set: functional.
Data set [25] deals with Calf thymus DNA. The experiment in a line: Binding affinity to calf thymus DNA by UV-vis spectrophotometric method. Format: nucleic-acid assay. Conditions: Bos taurus. A digest of the protocol: as §2

Converted amounts (≈) assume the structure as drawn. The source made the active and inactive calls. No cut-off for these calls is given here. A value given as a limit tells only on which side of the number the result lay.

The compound `N#Cc1ccc(OCCNc2ccnc3cc(Cl)ccc23)cc1` gave a solubility in data set [1] of 1000 µM (≈ 324 µg/mL). For the same compound, the GI50 in data set [2] is 6.2 µM; in data set [7], 7.2 µM; in data set [9], 95.3 µM; in data set [10], 84.4 µM. In addition, the result in data set [3], in [8] and in data set [13] was Active. The “log Ks” value in data set [4] was “inactive”. Moreover, the Stability entry in data set [5] is on record as “Stable”. The result in [6] was inactive. The same compound registered a GI50 at 72 h in data set [11] of over 100 µM. Besides, the Activity in [12] was 26.2%.

`Cl.Cl.Cl.N=C(NC1CCCC1)c1ccc(Oc2ccnc3cc(Cl)ccc23)cc1`: the GI50 worked out at 19.7 µM in data set [2], 18.8 µM in data set [7], 13.5 µM in data set [9] and 48.6 µM in data set [10]. The outcome in [3], in data set [8] and in [13] was Active. For the same compound, the Stability result in data set [5] is “Stable”. The ΔTm worked out at 0.65 °C in [14]; 1.35 °C in data set [15]; 0.28 °C in data set [16]; 1.51 °C in data set [17]; 0.64 °C in [18]; 1.43 °C in data set [19]. Also, the GI50 at 72 h in data set [11] was 35 µM. The concentration in solution in data set [20] (solubility) was 1000 µM.

For the compound `CC(C)CNC(=N)c1ccc(Oc2ccnc3cc(Cl)ccc23)cc1.Cl.Cl.Cl`, the GI50 in data set [2] is 25.5 µM; in [7], 16.9 µM; in data set [9], 71.9 µM; in [10], 52.3 µM. The outcome in data set [3], in [8] and in data set [13] was Active. The Stability result in [5] was “Stable”. For the same compound, the ΔTm in [14] is -0.8 °C; in [15], 1.91 °C; in data set [16], -0.44 °C; in [17] it was 1.85 °C; in data set [18], -0.71 °C; in data set [19] it was 1.97 °C. Besides, in data set [11], halving of growth (GI50 at 72 h) required 30.3 µM. The solubility in data set [20] was found to be 1000 µM.

Consider `Cl.Cl.Cl.Clc1ccc2c(NCCOc3ccc(-c4nc5ccc(C6=NCCN6)cc5[nH]4)cc3)ccnc2c1`, for which the GI50 was 27.5 µM in [2], 8.6 µM in [7], 117 µM in [9] and over 100 µM in [10]. For the same compound, the result in data set [3], in data set [21], in data set [22], in data set [23] and in data set [24] was Active. In data set [4], this compound gave a log Ks of 6.71. For the same compound, the Stability result in data set [5] is “Stable”. In addition, the values for the Activity in data set [6] and in data set [12] were 37.7% and 21.6 to 26%, respectively. The ΔTm was 5.16 °C in data set [14], 5.75 °C in data set [15], 8.86 to 33.5 °C in data set [16] and 4.62 °C in [18]. In data set [11], this compound displayed a GI50 at 72 h of over 100 µM. Besides, the solubility in [20] worked out at 1000 µM.

`CC(C)CNC(=N)c1ccc2nc(-c3ccc(OCCNc4ccnc5cc(Cl)ccc45)cc3)[nH]c2c1.Cl.Cl.Cl`: the GI50 was 28.5 µM in [2], 15.1 µM in data set [7], over 100 µM in [9] and over 100 µM in [10]. For the same compound, the result in [3], in data set [21], in data set [22], in data set [23], in data set [24] and in data set [13] was Active. Besides, the log Ks was 7.02 in [4] and 6.51 in data set [25]. In addition, the Stability entry in data set [5] is on record as “Stable”. Also, the figures for the Activity in data set [6] and in data set [12] were 26% and 32.2%, respectively. Moreover, the ΔTm in [14] stood at 0.75 °C; in data set [15], 4.31 °C; in [17], 8.67 °C; in data set [18] it was 1.24 °C; in data set [19] it was 8.15 °C. In [11], this compound returned a GI50 at 72 h of 94.1 µM. In [20], the solubility was 1000 µM.
